Source: ChEMBL document CHEMBL5344459, “Suppressive Effects of Neuromedin U Receptor 2-Selective Peptide Agonists on Appetite and Prolactin Secretion in Mice” (2024)
Active and inactive are the calls of the source. The calls are words filed in the database; no cut-off is given here. Non-standard residues stand in square brackets, D forms with d. Residues, ends and D or L forms follow the SMILES beside them. *: point of attachment. Propanoyl(3-cHex) = O=C(CCC1CCCCC1)*; Dab = NCC[C@H](N)C(=O)O

Columns and labels:
Mus musculus [1] = assay: Induction of stress related behaviour in ddY mouse assessed as increase in cumulative grooming time at 200 nmol administered intranasally and measured after 24 hrs by open field test; assay type: functional; settings: route nas
Summary of the method: (§1)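 Open field (40 × 40 × 50 cm) with video tracking at 45 min and 24 h after i.n. dosing (200 nmol); total distance, cumulative grooming time, and inner ratio (% time in central 20 × 20 cm zone) scored. N = 8, mean ± SD; two-way repeated measures ANOVA, Tukey–Kramer.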

Mus musculus [2] = assay: Induction of anxiety-like behaviour in ddY mouse assessed as decrease in inner ratio at 200 nmol administered intranasally and measured after 45 mins by open field test; assay type: functional; settings: route nas; summary of the method: as §1
Mus musculus [3] = assay: Effect on total distance travelled in ddY mouse at 200 nmol administered intranasally and measured after 3 hrs by open field test; assay type: functional; settings: route nas
Mus musculus [4] = assay: Induction of stress related behaviour in ddY mouse assessed as increase in cumulative grooming time at 200 nmol administered intranasally and measured after 45 mins by open field test; assay type: functional; settings: route nas; summary of the method: as §1
Mus musculus [5] = assay: Suppression of appetite in ddY mouse assessed as decrease in food consumption at 200 nmol administered intranasally as single dose on day 0 and measured on day 1; assay type: functional, organism-based; settings: route nas, time 1.0 day
Summary of the method: (§2)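 Single i.n. dose (200 nmol) or saline vehicle given on day 0; mice housed individually, with body weight, food and water consumed recorded daily. N = 8 per group, mean ± SD; two-way repeated measures ANOVA followed by Tukey–Kramer test.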

Mus musculus [6] = assay: Induction of anxiety-like behaviour in ddY mouse assessed as decrease in inner ratio at 200 nmol administered intranasally and measured after 3 hrs by open field test; assay type: functional; settings: route nas
Mus musculus [7] = assay: Effect on water intake in ddY mouse at 200 nmol administered intranasally as single dose on day 0 and measured for 3 days; assay type: functional; settings: route nas, time 3.0 day; summary of the method: as §2
Mus musculus [8] = assay: Suppression of restrain stress-induced plasma prolactin level in C57BL/6J mouse at 20 nmol administered intranasally and 50 mins later exposure to restraint stress for 40 mins by ELISA; assay type: functional, organism-based; settings: route nas, time 90.0 min
Mus musculus [9] = assay: Suppression of restrain stress-induced plasma prolactin level in C57BL/6J mouse at 200 nmol administered intranasally followed by exposure to restraint stress for 40 mins by ELISA; assay type: functional, organism-based; settings: route nas
Mus musculus [10] = assay: Suppression of appetite in ddY mouse assessed as decrease in daily food intake at 200 nmol administered intranasally on day 0 to 2 and measured on days 1 to 3; assay type: functional, organism-based; settings: route nas, time 3.0 day
Summary of the method: (§3)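 Daily i.n. dosing (200 nmol) or saline vehicle on days 0–2 in individually housed mice; body weight (relative to day 0), daily food intake and water intake recorded daily. N = 8, mean ± SD; two-way repeated measures ANOVA with Tukey–Kramer test.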

Mus musculus [11] = assay: Suppression of appetite in ddY mouse assessed as body weight at 200 nmol administered intranasally on days 0 to 2 and measured for 3 days relative to day 0; assay type: functional; settings: route nas, time 3 day; summary of the method: as §3
Mus musculus [12] = assay: Induction of anxiety-like behaviour in ddY mouse assessed as decrease in inner ratio at 200 nmol administered intranasally and measured after 24 hrs by open field test; assay type: functional; settings: route nas; summary of the method: as §1
Mus musculus [13] = assay: Suppression of plasma prolactin level in C57BL/6J mouse assessed as prolactin level at 20 nmol administered intranasally by ELISA (reference value: 0.45 +/-0.14 ng/ml); assay type: functional; settings: route nas
Mus musculus [14] = assay: Effect on total distance travelled in ddY mouse at 200 nmol administered intranasally and measured after 45 mins by open field test; assay type: functional; settings: route nas; summary of the method: as §1
Mus musculus [15] = assay: Suppression of restrain stress-induced plasma prolactin level in C57BL/6J mouse assessed as prolactin level at 20 nmol administered intranasally followed by exposure to restraint stress for 40 mins by ELISA (reference value: 2.04 +/-0.95 ng/ml); assay type: functional; settings: route nas
Mus musculus [16] = assay: Suppression of appetite in ddY mouse assessed as decrease in body weight gain at 200 nmol administered intranasally as single dose on day 0; assay type: functional, organism-based; settings: route nas; summary of the method: as §2
Mus musculus [17] = assay: Induction of stress related behaviour in ddY mouse assessed as increase in cumulative grooming time at 200 nmol administered intranasally and measured after 3 hrs by open field test; assay type: functional; settings: route nas
Mus musculus [18] = assay: Increase in water intake in ddY mouse at 200 nmol administered intranasally on days 0 to 2 and measured on days 4 to 5; assay type: functional; settings: route nas, time 4-5 day; summary of the method: as §3

## CC(C)C[C@H](NC(=O)CCC1CCCCC1)C(=O)N[C@@H](CC(C)C)C(=O)N[C@@H](CCN)C(=O)N1CCC[C@H]1C(=O)N[C@@H](CCCNC(=N)N)C(=O)N[C@@H](CC(N)=O)C(N)=O ({Propanoyl(3-cHex)}-LL[Dab]PRN-NH2)
Mus musculus [1]
  Activity: inactive
Mus musculus [2]
  Activity: Active
Mus musculus [3]
  Activity: inactive
Mus musculus [4]
  Activity: Active
Mus musculus [5]
  inhibition: Active
Mus musculus [6]
  Activity: inactive
Mus musculus [7]
  Activity: inactive
Mus musculus [8]
  inhibition: inactive
Mus musculus [9]
  inhibition: Active
Mus musculus [10]
  inhibition: Active
Mus musculus [11]
  Activity: <100%
Mus musculus [12]
  Activity: inactive
Mus musculus [13]
  Activity: <0.15 ng/mL
Mus musculus [14]
  Activity: inactive
Mus musculus [15]
  Activity: 0.49 ng/mL
Mus musculus [16]
  inhibition: Active
Mus musculus [17]
  Activity: inactive
Mus musculus [18]
  Activity: Active
